From ChEMBL document CHEMBL4261538, “Synthesis and molecular docking studies of xanthone attached amino acids as potential antimicrobial and anti-inflammatory agents” (Medchemcomm, 2017)
≈ marks a conversion by molar mass, not a printed value.

Assays:
Bacillus subtilis [1] = assay: Antibacterial activity against Bacillus subtilis at 75 ug/ml incubated for 24 hrs by agar well diffusion method; type: functional; details: for zone of inhibition at 75 µg/mL: read-out: DIZ
Outline: (§1)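 Bacteria grown in nutrient broth at 37 °C for 24 h, then subcultured at room temperature. Compounds dissolved in DMSO at 5 mg mL⁻¹ and 5–20 µL added to 6 mm wells, giving 25, 50, 75, 100 µg per well. Gentamicin was the positive control and DMSO the negative control. Plates held at 37 °C for 24 h, then inhibition zone diameter (mm) measured. Values are means of three determinations.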

Escherichia coli [2] = assay: Antibacterial activity against Escherichia coli at 50 ug/ml incubated for 24 hrs by agar well diffusion method; type: functional; details: for zone of inhibition at 50 µg/mL: read-out: DIZ; outline: as §1
Staphylococcus aureus [3] = assay: Antibacterial activity against Staphylococcus aureus at 100 ug/ml incubated for 24 hrs by agar well diffusion method; type: functional; details: for zone of inhibition at 100 µg/mL: read-out: DIZ; outline: as §1
Staphylococcus aureus [4] = assay: Antibacterial activity against Staphylococcus aureus incubated for 24 hrs by microdilution method; type: functional
Escherichia coli [5] = assay: Antibacterial activity against Escherichia coli at 75 ug/ml incubated for 24 hrs by agar well diffusion method; type: functional; details: for zone of inhibition at 75 µg/mL: read-out: DIZ; outline: as §1
Escherichia coli [6] = assay: Antibacterial activity against Escherichia coli incubated for 24 hrs by microdilution method; type: functional
Staphylococcus aureus [7] = assay: Antibacterial activity against Staphylococcus aureus at 75 ug/ml incubated for 24 hrs by agar well diffusion method; type: functional; details: for zone of inhibition at 75 µg/mL: read-out: DIZ; outline: as §1
Klebsiella pneumoniae [8] = assay: Antibacterial activity against Klebsiella pneumoniae at 25 ug/ml incubated for 24 hrs by agar well diffusion method; type: functional; details: for zone of inhibition at 25 µg/mL: read-out: DIZ; outline: as §1
Klebsiella pneumoniae [9] = assay: Antibacterial activity against Klebsiella pneumoniae at 100 ug/ml incubated for 24 hrs by agar well diffusion method; type: functional; details: for zone of inhibition at 100 µg/mL: read-out: DIZ; outline: as §1
Klebsiella pneumoniae [10] = assay: Antibacterial activity against Klebsiella pneumoniae at 75 ug/ml incubated for 24 hrs by agar well diffusion method; type: functional; details: for zone of inhibition at 75 µg/mL: read-out: DIZ; outline: as §1
Staphylococcus aureus [11] = assay: Antibacterial activity against Staphylococcus aureus at 25 ug/ml incubated for 24 hrs by agar well diffusion method; type: functional; details: for zone of inhibition at 25 µg/mL: read-out: DIZ; outline: as §1
Escherichia coli [12] = assay: Antibacterial activity against Escherichia coli at 100 ug/ml incubated for 24 hrs by agar well diffusion method; type: functional; details: for zone of inhibition at 100 µg/mL: read-out: DIZ; outline: as §1
Staphylococcus aureus [13] = assay: Antibacterial activity against Staphylococcus aureus at 50 ug/ml incubated for 24 hrs by agar well diffusion method; type: functional; details: for zone of inhibition at 50 µg/mL: read-out: DIZ; outline: as §1
Bacillus subtilis [14] = assay: Antibacterial activity against Bacillus subtilis at 25 ug/ml incubated for 24 hrs by agar well diffusion method; type: functional; details: for zone of inhibition at 25 µg/mL: read-out: DIZ; outline: as §1
Klebsiella pneumoniae [15] = assay: Antibacterial activity against Klebsiella pneumoniae incubated for 24 hrs by microdilution method; type: functional
Bacillus subtilis [16] = assay: Antibacterial activity against Bacillus subtilis at 50 ug/ml incubated for 24 hrs by agar well diffusion method; type: functional; details: for zone of inhibition at 50 µg/mL: read-out: DIZ; outline: as §1
Bacillus subtilis [17] = assay: Antibacterial activity against Bacillus subtilis at 100 ug/ml incubated for 24 hrs by agar well diffusion method; type: functional; details: for zone of inhibition at 100 µg/mL: read-out: DIZ; outline: as §1
Bacillus subtilis [18] = assay: Antibacterial activity against Bacillus subtilis incubated for 24 hrs by microdilution method; type: functional
Escherichia coli [19] = assay: Antibacterial activity against Escherichia coli at 25 ug/ml incubated for 24 hrs by agar well diffusion method; type: functional; details: for zone of inhibition at 25 µg/mL: read-out: DIZ; outline: as §1
Klebsiella pneumoniae [20] = assay: Antibacterial activity against Klebsiella pneumoniae at 50 ug/ml incubated for 24 hrs by agar well diffusion method; type: functional; details: for zone of inhibition at 50 µg/mL: read-out: DIZ; outline: as §1
Candida albicans [21] = assay: Antifungal activity against Candida albicans at 75 ug/ml incubated for 48 hrs by agar well diffusion method; type: functional; details: read-out: DIZ
Outline: (§2)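 Compounds dissolved in DMSO at 5 mg mL⁻¹ and 5–20 µL added to 6 mm wells, giving 25, 50, 75, 100 µg per well. Bavistin was the positive control and DMSO the negative control. Plates incubated at 28 °C for 48 h, then inhibition zone diameter (mm) measured. Values are means of three determinations.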

Fusarium oxysporum [22] = assay: Antifungal activity against Fusarium oxysporum at 100 ug/ml incubated for 48 hrs by agar well diffusion method; type: functional; details: read-out: DIZ; outline: as §2
Fusarium oxysporum [23] = assay: Antifungal activity against Fusarium oxysporum at 25 ug/ml incubated for 48 hrs by agar well diffusion method; type: functional; details: read-out: DIZ; outline: as §2
Aspergillus niger [24] = assay: Antifungal activity against Aspergillus niger at 75 ug/ml incubated for 48 hrs by agar well diffusion method; type: functional; details: read-out: DIZ; outline: as §2
Aspergillus niger [25] = assay: Antifungal activity against Aspergillus niger at 100 ug/ml incubated for 48 hrs by agar well diffusion method; type: functional; details: read-out: DIZ; outline: as §2
Fusarium oxysporum [26] = assay: Antifungal activity against Fusarium oxysporum at 50 ug/ml incubated for 48 hrs by agar well diffusion method; type: functional; details: read-out: DIZ; outline: as §2
Fusarium oxysporum [27] = assay: Antifungal activity against Fusarium oxysporum at 75 ug/ml incubated for 48 hrs by agar well diffusion method; type: functional; details: read-out: DIZ; outline: as §2
Aspergillus niger [28] = assay: Antifungal activity against Aspergillus niger at 25 ug/ml incubated for 48 hrs by agar well diffusion method; type: functional; details: read-out: DIZ; outline: as §2
Candida albicans [29] = assay: Antifungal activity against Candida albicans at 25 ug/ml incubated for 48 hrs by agar well diffusion method; type: functional; details: read-out: DIZ; outline: as §2
Candida albicans [30] = assay: Antifungal activity against Candida albicans incubated for 48 to 72 hrs by microdilution method; type: functional
Outline: (§3)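 Sabouraud agar plates inoculated with fungal suspension at 10⁵ CFU mL⁻¹ plus serially diluted compounds and bavistin reference, both in DMSO. Incubated at 25 °C for 48–72 h. MIC is the lowest concentration completely inhibiting growth. Values are means of three determinations.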

Fusarium oxysporum [31] = assay: Antifungal activity against Fusarium oxysporum incubated for 48 to 72 hrs by microdilution method; type: functional; outline: as §3
Aspergillus niger [32] = assay: Antifungal activity against Aspergillus niger at 50 ug/ml incubated for 48 hrs by agar well diffusion method; type: functional; details: read-out: DIZ; outline: as §2
Candida albicans [33] = assay: Antifungal activity against Candida albicans at 50 ug/ml incubated for 48 hrs by agar well diffusion method; type: functional; details: read-out: DIZ; outline: as §2
Candida albicans [34] = assay: Antifungal activity against Candida albicans at 100 ug/ml incubated for 48 hrs by agar well diffusion method; type: functional; details: read-out: DIZ; outline: as §2
Aspergillus niger [35] = assay: Antifungal activity against Aspergillus niger incubated for 48 to 72 hrs by microdilution method; type: functional; outline: as §3
Erythrocyte = assay: Anti-inflammatory activity in human RBC assessed as inhibition of hypotonic solution-induced hemolysis after 10 mins by spectrophotometric method; type: functional, cell-based
Outline: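 Human blood (heparinized) washed with 0.9% saline, packed cells made into a 40% v/v stock in isotonic phosphate buffer (154 mM NaCl, 10 mM sodium phosphate, pH 7.4). Stock RBC mixed with hypotonic buffer (50 mM NaCl, 10 mM phosphate, pH 7.4) plus sample at 20–100 µg mL⁻¹.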

Molecule	zone of inhibition at 75 µg/mL (Candida albicans [21])	zone of inhibition at 100 µg/mL (Fusarium oxysporum [22])	zone of inhibition at 25 µg/mL (Fusarium oxysporum [23])	zone of inhibition at 75 µg/mL (Aspergillus niger [24])	zone of inhibition at 100 µg/mL (Aspergillus niger [25])	zone of inhibition at 50 µg/mL (Fusarium oxysporum [26])	zone of inhibition at 75 µg/mL (Fusarium oxysporum [27])	zone of inhibition at 25 µg/mL (Aspergillus niger [28])	zone of inhibition at 25 µg/mL (Candida albicans [29])	zone of inhibition at 50 µg/mL (Aspergillus niger [32])	zone of inhibition at 50 µg/mL (Candida albicans [33])	zone of inhibition at 100 µg/mL (Candida albicans [34])	zone of inhibition at 75 µg/mL (Bacillus subtilis [1])	zone of inhibition at 50 µg/mL (Escherichia coli [2])	zone of inhibition at 100 µg/mL (Staphylococcus aureus [3])	zone of inhibition at 75 µg/mL (Escherichia coli [5])	zone of inhibition at 75 µg/mL (Staphylococcus aureus [7])	zone of inhibition at 25 µg/mL (Klebsiella pneumoniae [8])	zone of inhibition at 100 µg/mL (Klebsiella pneumoniae [9])	zone of inhibition at 75 µg/mL (Klebsiella pneumoniae [10])	other results
GENTAMICIN	–	–	–	–	–	–	–	–	–	–	–	–	–	–	–	–	–	–	–	–	inhibition zone (IZ) (Bacillus subtilis [1]): 28 mm; inhibition zone (IZ) (Escherichia coli [2]): 24 mm; inhibition zone (IZ) (Staphylococcus aureus [3]): 32 mm; MIC (Staphylococcus aureus [4]): 26 µg/mL; inhibition zone (IZ) (Escherichia coli [5]): 29 mm; MIC (Escherichia coli [6]): 26 µg/mL; inhibition zone (IZ) (Staphylococcus aureus [7]): 29 mm; inhibition zone (IZ) (Klebsiella pneumoniae [8]): 19 mm; inhibition zone (IZ) (Klebsiella pneumoniae [9]): 34 mm; inhibition zone (IZ) (Klebsiella pneumoniae [10]): 29 mm; inhibition zone (IZ) (Staphylococcus aureus [11]): 17 mm; inhibition zone (IZ) (Escherichia coli [12]): 33 mm; inhibition zone (IZ) (Staphylococcus aureus [13]): 21 mm; inhibition zone (IZ) (Bacillus subtilis [14]): 21 mm; MIC (Klebsiella pneumoniae [15]): 26 µg/mL; inhibition zone (IZ) (Bacillus subtilis [16]): 24 mm; inhibition zone (IZ) (Bacillus subtilis [17]): 33 mm; MIC (Bacillus subtilis [18]): 28 µg/mL; inhibition zone (IZ) (Escherichia coli [19]): 18 mm; inhibition zone (IZ) (Klebsiella pneumoniae [20]): 24 mm
COC(=O)Nc1nc2ccccc2[nH]1 [CARBENDAZIM]	29 mm	36 mm	22 mm	33 mm	36 mm	27 mm	33 mm	20 mm	19 mm	27 mm	24 mm	32 mm	–	–	–	–	–	–	–	–	MIC (Candida albicans [30]): 28 µg/mL (≈ 146 µM); MIC (Fusarium oxysporum [31]): 27 µg/mL (≈ 141 µM); MIC (Aspergillus niger [35]): 27 µg/mL (≈ 141 µM)
Cl.N[C@@H](Cc1ccccc1)C(=O)Oc1ccc2c(=O)c3ccccc3oc2c1	34 mm	36 mm	20 mm	36 mm	41 mm	25 mm	30 mm	20 mm	24 mm	30 mm	28 mm	40 mm	34 mm	27 mm	38 mm	34 mm	34 mm	23 mm	40 mm	34 mm	MIC (Staphylococcus aureus [4]): 22 µg/mL; MIC (Escherichia coli [6]): 22 µg/mL; zone of inhibition at 25 µg/mL (Staphylococcus aureus [11]): 22 mm; zone of inhibition at 100 µg/mL (Escherichia coli [12]): 37 mm; zone of inhibition at 50 µg/mL (Staphylococcus aureus [13]): 27 mm; zone of inhibition at 25 µg/mL (Bacillus subtilis [14]): 22 mm; MIC (Klebsiella pneumoniae [15]): 24 µg/mL; MIC (Candida albicans [30]): 28 µg/mL; MIC (Fusarium oxysporum [31]): 26 µg/mL; zone of inhibition at 50 µg/mL (Bacillus subtilis [16]): 27 mm; zone of inhibition at 100 µg/mL (Bacillus subtilis [17]): 38 mm; IC50 (Erythrocyte): 38 µg/mL; MIC (Aspergillus niger [35]): 26 µg/mL; MIC (Bacillus subtilis [18]): 22 µg/mL; zone of inhibition at 25 µg/mL (Escherichia coli [19]): 20 mm; zone of inhibition at 50 µg/mL (Klebsiella pneumoniae [20]): 29 mm
CC(C)[C@H](N)C(=O)Oc1ccc2c(=O)c3ccccc3oc2c1.Cl	16 mm	21 mm	10 mm	17 mm	21 mm	15 mm	19 mm	9 mm	8 mm	12 mm	11 mm	19 mm	20 mm	15 mm	24 mm	19 mm	21 mm	16 mm	27 mm	21 mm	zone of inhibition at 25 µg/mL (Staphylococcus aureus [11]): 14 mm; zone of inhibition at 100 µg/mL (Escherichia coli [12]): 23 mm; zone of inhibition at 50 µg/mL (Staphylococcus aureus [13]): 17 mm; zone of inhibition at 25 µg/mL (Bacillus subtilis [14]): 10 mm; zone of inhibition at 50 µg/mL (Bacillus subtilis [16]): 15 mm; zone of inhibition at 100 µg/mL (Bacillus subtilis [17]): 24 mm; IC50 (Erythrocyte): 82 µg/mL; zone of inhibition at 25 µg/mL (Escherichia coli [19]): 11 mm; zone of inhibition at 50 µg/mL (Klebsiella pneumoniae [20]): 12 mm
CSCC[C@H](NC(=O)OC(C)(C)C)C(=O)Oc1ccc2c(=O)c3ccccc3oc2c1	19 mm	23 mm	8 mm	18 mm	22 mm	14 mm	17 mm	12 mm	11 mm	15 mm	16 mm	21 mm	24 mm	19 mm	27 mm	25 mm	22 mm	16 mm	31 mm	26 mm	zone of inhibition at 25 µg/mL (Staphylococcus aureus [11]): 15 mm; zone of inhibition at 100 µg/mL (Escherichia coli [12]): 30 mm; zone of inhibition at 50 µg/mL (Staphylococcus aureus [13]): 17 mm; zone of inhibition at 25 µg/mL (Bacillus subtilis [14]): 13 mm; zone of inhibition at 50 µg/mL (Bacillus subtilis [16]): 18 mm; zone of inhibition at 100 µg/mL (Bacillus subtilis [17]): 29 mm; IC50 (Erythrocyte): 36 µg/mL (≈ 81.2 µM); zone of inhibition at 25 µg/mL (Escherichia coli [19]): 16 mm; zone of inhibition at 50 µg/mL (Klebsiella pneumoniae [20]): 22 mm
